Five compounds from ChEMBL document CHEMBL5252663, “Evaluation of 1,3,4-Thiadiazole Carbonic Anhydrase Inhibitors for Gut Decolonization of Vancomycin-Resistant Enterococci” (ACS Med Chem Lett, 2023) can be followed below.

For series [1], the system named is Enterococcus faecium. In words: Antibacterial activity against vancomycin-resistant Enterococcus faecium HM-952 infected in C57BL/6 mouse assessed as reduction in bacterial burden in feces at 20 mg/kg,po qd measured after 3 days of administration. Format: functional. Further details: scale not given: the % may be the effect or the level left. The method, boiled down:
(§1)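 C57BL/6 mice given ampicillin in drinking water (0.5 g/L) for 7 days, then gavaged orally with 5.39 × 10^8 CFU/mL E. faecium HM-952. Colonization was allowed for 7 days. Randomized groups (n = 7) got 20 mg/kg by oral gavage once daily for 8 days. Vehicle was dimethylacetamide:20% propylene glycol:40% PEG 400:30% PBS. Fecal CFU was counted on days 0, 3, 5 and 7, and ileal and cecal CFU at day 9 after euthanasia. Comparison was against vehicle.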

Series [2] has as its system Enterococcus faecium. Put plainly: Antibacterial activity against vancomycin-resistant Enterococcus faecium HM-952 infected in C57BL/6 mouse assessed as log reduction in bacterial colony forming unit in feces at 20 mg/kg,po qd measured after 7 days of administration. In kind it is functional. The conditions noted are these: time 7 day. The method, boiled down: as §1

Series [3] has as its system Enterococcus faecium. Put plainly: Antibacterial activity against vancomycin-resistant Enterococcus faecium HM-952 infected in C57BL/6 mouse assessed as log reduction in bacterial colony forming unit in feces at 20 mg/kg,po qd measured after 3 days of administration. The conditions noted are these: time 3 day. In kind it is functional. The method, boiled down:
as §1

Series [4] is described as follows: Distribution coefficient between 1-Octanol and PBS buffer, logD of the compound at pH 7.4 incubated for 140 mins by HPLC anlaysis. As to conditions: 1-octanol/PBS buffer. Format: physicochemical.
Series [5] has as its system Enterococcus faecium. Put plainly: Antibacterial activity against vancomycin-resistant Enterococcus faecium HM-952 infected in C57BL/6 mouse assessed as log reduction in bacterial colony forming unit in cecum at 20 mg/kg,po qd measured after 9 days of administration. The conditions noted are these: time 9 day. Format: functional. A digest of the protocol:
as §1

Series [6] can be described thus: Distribution coefficient between 1-Octanol and PBS buffer, logD of the compound at pH 6.5 incubated for 140 mins by HPLC anlaysis. Format: physicochemical. The conditions noted are these: 1-octanol/PBS buffer.
The nature of series [7]: Aqueous solubility of the compound in PBS buffer at pH 7.4 by HPLC analysis. Format: physicochemical. The method, boiled down: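 Solubility is measured in phosphate-buffered saline at pH 7.4 and quantified against a calibration curve whose highest point is 200 μM, so the upper reportable value is >200 μM.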
Series [8] has as its system Enterococcus faecium. Put plainly: Antibacterial activity against Enterococcus faecium HM-952 assessed as inhibition of bacterial growth incubated for 18 to 20 hrs by broth microdilution assay. In kind it is functional. As to conditions: time 18-20 hrs.
The test system of series [9] is Enterococcus faecium. Put plainly: Antibacterial activity against vancomycin-resistant Enterococcus faecium HM-952 infected in C57BL/6 mouse assessed as reduction in bacterial burden in ileum at 20 mg/kg,po qd measured after 9 days of administration. The conditions noted are these: time 9 day. Format: functional. Also noted: scale not given: the % may be the effect or the level left. The method, boiled down: as §1

Series [10] relates to Enterococcus faecium. In words: Antibacterial activity against vancomycin-resistant Enterococcus faecium HM-952 infected in C57BL/6 mouse assessed as reduction in bacterial burden in cecum at 20 mg/kg,po qd measured after 9 days of administration. In kind it is functional. Further details: scale not given: the % may be the effect or the level left. The conditions noted are these: time 9 day. The method, boiled down:
as §1

The subject of series [11] is Enterococcus faecium. Put plainly: Antibacterial activity against vancomycin-resistant Enterococcus faecium HM-952 infected in C57BL/6 mouse assessed as log reduction in bacterial colony forming unit in feces at 20 mg/kg,po qd measured after 5 days of administration. In kind it is functional. As to conditions: time 5 day. A digest of the protocol: as §1
The test system of series [12] is Enterococcus faecium. In words: Antibacterial activity against vancomycin-resistant Enterococcus faecium HM-952 infected in C57BL/6 mouse assessed as reduction in bacterial burden in feces at 20 mg/kg,po qd measured after 5 days of administration. In kind it is functional. Also noted: scale not given: the % may be the effect or the level left. The method, boiled down:
as §1

Series [13] has as its system Enterococcus faecium. Put plainly: Antibacterial activity against vancomycin-resistant Enterococcus faecium HM-952 infected in C57BL/6 mouse assessed as reduction in bacterial burden in feces at 20 mg/kg,po qd measured after 7 days of administration. Format: functional. Further details: scale not given: the % may be the effect or the level left. The conditions noted are these: time 7 day. A digest of the protocol: as §1

For series [14], the system named is Enterococcus faecium. Put plainly: Antibacterial activity against vancomycin-resistant Enterococcus faecium HM-952 infected in C57BL/6 mouse assessed as log reduction in bacterial colony forming unit in ileum at 20 mg/kg,po qd measured after 9 days of administration. Format: functional. The conditions noted are these: time 9 day. A digest of the protocol:
as §1

Series [15] is described as follows: Efflux ratio of apparent permeability across basolateral to apical over apical to basolateral side in human Caco2 cells. In kind it is ADME, cell-based. As to conditions: Caco-2. The method, boiled down:
(§2)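 Caco-2 monolayer transport measured in both directions, apical→basolateral and basolateral→apical, and reported as apparent permeability (×10–6 cm/s). Efflux ratio is calculated as Papp B→A divided by Papp A→B.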

Series [16] can be described thus: Permeability across apical to basolateral side in human Caco-2 cells assessed as drug recovery. In kind it is ADME, cell-based. The conditions noted are these: read-out: Drug recovery.
Series [17] can be described thus: Apparent permeability across apical to basolateral side in human Caco2 cells. In kind it is ADME, cell-based. The conditions noted are these: Caco-2. A digest of the protocol: as §2
Series [18] is described as follows: Apparent permeability across basolateral to apical side in human Caco2 cells. Format: ADME, cell-based. The conditions noted are these: Caco-2. The method, boiled down: as §2

Converted amounts (≈) assume the structure as drawn. The source made the active and inactive calls. The calls are words filed in the database; no cut-off is given here. Some results are limits rather than exact numbers.

With `NS(=O)(=O)c1nnc(NC(=O)CN2CCOCC2)s1`, the Activity with Enterococcus faecium [1] (time 3 day) stood at 90%; in the series on Enterococcus faecium [2], 2.16 log10CFU; in the series on Enterococcus faecium [3], 1 log10CFU; in the series with Enterococcus faecium [5] it was 1.92 log10CFU; in the series with Enterococcus faecium [9], 97.6%; in the series with Enterococcus faecium [10] it was 98.8%. For the same compound, the Activity with Enterococcus faecium [11] is 1.13 log10CFU; in the series on Enterococcus faecium [12] (time 5 day), 92.6%; in the series on Enterococcus faecium [13], 99.3%; in the series with Enterococcus faecium [14] it was 1.62 log10CFU. The logD at 2.333 h in [4] is -1.38; in series [6], -0.97. Besides, in [7], the concentration in solution (solubility) came to 127 µM (≈ 39 µg/mL). Moreover, the minimum inhibitory concentration (MIC) in the series on Enterococcus faecium [8] was 1 µg/mL (≈ 3.25 µM).

Turning to `CC(=O)Nc1nnc(S(N)(=O)=O)s1` [ACETAZOLAMIDE], the Activity came to 90% in the series with Enterococcus faecium [1] (time 3 day); 2.16 log10CFU in the series with Enterococcus faecium [2]; 1 log10CFU in the series with Enterococcus faecium [3]; 2.59 log10CFU with Enterococcus faecium [5]; 99.7% with Enterococcus faecium [9]; 99.7% in the series with Enterococcus faecium [10]. The figures for the Activity in the series with Enterococcus faecium [13] and in the series with Enterococcus faecium [14] were 99.3% and 2.59 log10CFU, respectively. Moreover, the MIC in the series on Enterococcus faecium [8] worked out at 1 µg/mL (≈ 4.5 µM). Besides, the outcome in the series on Enterococcus faecium [12] (time 5.0 day) was Active.

With `NS(=O)(=O)c1nnc(NC(=O)CCC2CCCCC2)s1`, the Activity with Enterococcus faecium [1] (time 3 day) worked out at 90%; in the series on Enterococcus faecium [2], 2.16 log10CFU; in the series on Enterococcus faecium [3], 1 log10CFU; in the series with Enterococcus faecium [5], 1.57 log10CFU; in the series on Enterococcus faecium [9] it was 94.1%; with Enterococcus faecium [10] it was 97.3%. The Activity worked out at 1.13 log10CFU in the series with Enterococcus faecium [11], 92.6% in the series on Enterococcus faecium [12] (time 5 day), 99.3% in the series on Enterococcus faecium [13] and 1.13 log10CFU with Enterococcus faecium [14]. Besides, in series [15], the efflux ratio amounted to 2.17. Further, the logD at 2.333 h amounted to 2.26 in [4] and 2.47 in series [6]. The compound further showed a solubility in [7] of 33 µM (≈ 10.5 µg/mL). The MIC in the series with Enterococcus faecium [8] came out at 0.03 µg/mL (≈ 0.0942 µM). Also, the recovery in series [16] came out at 35%.

Take `CC(=O)NC[C@H]1CN(c2ccc(N3CCOCC3)c(F)c2)C(=O)O1` [LINEZOLID]: in the series on Enterococcus faecium [1] (time 3.0 day), the outcome was Active. Further, the Activity in the series on Enterococcus faecium [2] stood at 1.07 log10CFU; with Enterococcus faecium [11], 0.87 log10CFU; in the series with Enterococcus faecium [12] (time 5 day), 86.5%; with Enterococcus faecium [13] it was 91.5%. In addition, the MIC with Enterococcus faecium [8] is 1 µg/mL (≈ 2.96 µM).

On to `CC(C)(C)CC(=O)Nc1nnc(S(N)(=O)=O)s1`, for which the Activity in the series on Enterococcus faecium [1] (time 3 day) was 90%; in the series on Enterococcus faecium [2], 2.16 log10CFU; with Enterococcus faecium [3], 1 log10CFU; with Enterococcus faecium [5], 2.36 log10CFU; with Enterococcus faecium [9], 98.9%; in the series on Enterococcus faecium [10], 99.6%. Also, the Activity amounted to 1.13 log10CFU in the series on Enterococcus faecium [11], 92.6% in the series with Enterococcus faecium [12] (time 5 day), 99.3% in the series with Enterococcus faecium [13] and 1.98 log10CFU with Enterococcus faecium [14]. Besides, in series [15], the efflux ratio was found to be 2.22. For the same compound, in series [17], the Papp A→B came out at 3.7 ×10⁻⁶ cm/s. In addition, the logD at 2.333 h in series [4] was determined as 1.36; in series [6], 1.55. The same compound had a solubility in [7] above 200 µM. In addition, in the series on Enterococcus faecium [8], the MIC stood at 0.03 µg/mL (≈ 0.108 µM). For the same compound, the recovery in series [16] came out at 80%. In series [18], the basolateral-to-apical permeability (Papp B→A) amounted to 8.2 ×10⁻⁶ cm/s.
